According to ChEMBL document CHEMBL1149087, “Anticancer and antimalarial efficacy and safety of artemisinin-derived trioxane dimers in rodents” (J Med Chem, 2004):
Structures can show the parent of a compound that is named as a salt.

Legend:
TRAMP-C1A = experiment: Inhibitory concentration to inhibit growth of C1A prostate cancer cell line by using MTT assay; format: functional, cell-based; conditions: Mus musculus
In short: (§1)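 TRAMP mouse prostate cancer clonal lines, seeded at 2.5×10^4 (C1A), 2.0×10^4 (C2D, C2G) or 1.5×10^4 (C2H) cells/mL. Grown in DMEM high glucose with 10% FBS, insulin, pen-strep and 10^-8 M dihydrotestosterone at 37 °C, 5% CO2. After 24 h, switched to phenol-free medium with ethanol-dissolved compound. MTT read-out at 0, 24, 48 and 72 h: 4 h MTT, then SDS/HCl solubilisation overnight.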

C2D cell line = experiment: Inhibitory concentration to inhibit growth of C2D prostate cancer cell line by using MTT assay; format: functional, cell-based, Homo sapiens; conditions: Mus musculus; in short: as §1
TRAMP-C2H = experiment: Inhibitory concentration to inhibit growth of C2H prostate cancer cell line by using MTT assay; format: functional, cell-based; conditions: Mus musculus; in short: as §1
C2G cell line = experiment: Inhibitory concentration to inhibit growth of C2G prostate cancer cell line by using MTT assay; format: functional, cell-based, Homo sapiens; conditions: Mus musculus; in short: as §1
Plasmodium falciparum = experiment: In vitro antimalarial activity for Plasmodium falciparum NF54 infected mice (Mus musculus); format: functional, organism-based
In short: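 In vitro antimalarial assay run in quadruplicate, with artemisinin as concurrent control (n = 3). EC50 taken from fitted dose-response curves.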

[1] = Therapeutic index expressed as maximum tolerated / ED50 intravenously was determined; conditions: iv; read-out: Therapeutic index
In short: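 Therapeutic index calculated as maximum tolerated single ip dose in mice divided by iv ED50 (mg/kg/day × 4).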

Mus musculus [2] = experiment: Compound was tested for number of animals that remain safe when administered intraperitoneally in mice (total no of deaths =125); 0/3; format: functional
Mus musculus [3] = experiment: Compound was tested for number of animals that remain safe when administered intraperitoneally in mice (total no of deaths =250); 1/3; format: functional
Mus musculus [4] = experiment: Compound was tested for number of animals that remain safe when administered intraperitoneally in mice (total no of deaths =750); 2/3; format: functional
Mus musculus [5] = experiment: Compound was tested for number of animals that remain safe when administered intraperitoneally in mice (total no of deaths =500); 3/3; format: functional
Mus musculus [6] = organism: Mus musculus; experiment: Compound was tested for weight gain in mice; reduced; format: functional, organism-based
Mus musculus [7] = experiment: Compound was tested for number of animals that remain safe when administered intraperitoneally in mice (dose 500 mg/kg); deaths 3/3
Mus musculus [8] = organism: Mus musculus; experiment: Compound was tested for weight gain in mice; markedly reduced; format: functional, organism-based
Mus musculus [9] = experiment: Compound was tested for number of animals that remain safe when administered intraperitoneally in mice (dose 250 mg/kg); deaths 1/3
Mus musculus [10] = experiment: Compound was tested for number of animals that remain safe when administered intraperitoneally in mice (dose 125 mg/kg); deaths 0/3
Mus musculus [11] = experiment: Compound was tested for number of animals that remain safe when administered intraperitoneally in mice (total no of deaths =500); 1/3; format: functional
Mus musculus [12] = experiment: Compound was tested for number of animals that remain safe when administered intraperitoneally in mice (total no of deaths =250); 0/3; format: functional
Mus musculus [13] = experiment: Compound was tested for number of animals that remain safe when administered intraperitoneally in mice (total no of deaths =750); 3/3; format: functional

| Compound | IC50 (TRAMP-C1A) [nM] | IC50 (C2D cell line) [nM] | IC50 (TRAMP-C2H) [nM] | IC50 (C2G cell line) [nM] | EC50 (Plasmodium falciparum) [nM] | selectivity ratio [1] | other results |
| --- | --- | --- | --- | --- | --- | --- | --- |
| C[C@H]1[C@H](OC(=O)CCC(=O)OCC(CO)COC(=O)CCC(=O)O[C@@H]2O[C@@H]3O[C@]4(C)CC[C@H]5[C@H](C)CC[C@@H]([C@H]2C)[C@@]35OO4)O[C@@H]2OC3(C)CC[C@H]4[C@H](C)CC[C@@H]1[C@@]24OO3 (single isomer, unassigned) | 23.3 | 18.5 | 9.2 | 15.4 | – | – | – |
| C[C@@H]1CC[C@H]2[C@@H](C)C(=O)O[C@@H]3O[C@@]4(C)CC[C@@H]1[C@]32OO4 [ARTEMISININ] | – | – | – | – | 8.8 | – | – |
| C[C@H]1[C@H](OC(=O)CCC(=O)OCC(COC(=O)CCC(=O)O[C@@H]2O[C@@H]3O[C@]4(C)CC[C@H]5[C@H](C)CC[C@@H]([C@H]2C)[C@@]35OO4)COC(=O)c2cc[n+]([O-])cc2)O[C@@H]2O[C@]3(C)CC[C@H]4[C@H](C)CC[C@@H]1[C@@]24OO3 (stereo not given in full) | 84.6 | 62.1 | 36.1 | 47.4 | 0.53 | 156 | Therapeutic index (Mus musculus [2]): 0 mg/kg; Therapeutic index (Mus musculus [3]): 1 mg/kg; Therapeutic index (Mus musculus [4]): 2 mg/kg; Therapeutic index (Mus musculus [5]): 3 mg/kg; Activity (Mus musculus [6]): Weight gain reduced |
| C[C@H]1[C@H](OC(=O)CCC(=O)[O-])O[C@@H]2O[C@@]3(C)CC[C@H]4[C@H](C)CC[C@@H]1[C@@]24OO3.[Na+] [SODIUM ARESUNATE] | – | – | – | – | 1.5 | 23 | Deaths (Mus musculus [7]): 3 deaths; Activity (Mus musculus [8]): Weight gain markedly reduced; Deaths (Mus musculus [9]): 1 deaths; Deaths (Mus musculus [10]): 0 deaths |
| C[C@H]1[C@H](OC(=O)CCC(=O)OCC(COC(=O)CCC(=O)O[C@@H]2O[C@@H]3O[C@]4(C)CC[C@H]5[C@H](C)CC[C@@H]([C@H]2C)[C@@]35OO4)C(=O)O)O[C@@H]2O[C@]3(C)CC[C@H]4[C@H](C)CC[C@@H]1[C@@]24OO3 (stereo not given in full) | 159 | 231 | 116 | 134 | 2.4 | 167 | Therapeutic index (Mus musculus [11]): 1 mg/kg; Therapeutic index (Mus musculus [12]): 0 mg/kg; Therapeutic index (Mus musculus [13]): 3 mg/kg; Therapeutic index (Mus musculus [2]): 0 mg/kg |
| Nc1ccn([C@@H]2O[C@H](CO)[C@@H](O)C2(F)F)c(=O)n1 [GEMCITABINE HYDROCHLORIDE] | 9 | 11.9 | 4.7 | 3.7 | – | – | – |
| COc1cccc2c1C(=O)c1c(O)c3c(c(O)c1C2=O)C[C@@](O)(C(=O)CO)C[C@@H]3O[C@H]1C[C@H](N)[C@H](O)[C@H](C)O1 [DOXORUBICIN] | 75.9 | 46.5 | 30.3 | 28.7 | – | – | – |
